In ChEMBL document CHEMBL2417509, “Synthesis and biological evaluation of prodigiosene conjugates of porphyrin, estrone and 4-hydroxytamoxifen” (2013):

Key:
Assay type in all cases: functional
SN12C = experiment: Cytotoxicity against human SN12C cells after 2 days by sulforhodamine B assay; details: 48 h
In short: (§1)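 NCI60 multi-dose screen, 59 human tumour lines available. Cells exposed to compound across a 5-log mol/L concentration range for 2 days, then fixed and stained with sulphorhodamine B, optical density read. Growth inhibition calculated against time-zero control and untreated cells. GI50 derived from the dose series, average of two replicates.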

BT-549 = experiment: Cytotoxicity against human BT549 cells after 2 days by sulforhodamine B assay; details: BT-549, 48 h; in short: as §1
OVCAR-8 = experiment: Cytotoxicity against human OVCAR8 cells after 2 days by sulforhodamine B assay; details: OVCAR-8, 48 h; in short: as §1
HCT-15 = experiment: Cytotoxicity against human HCT15 cells after 2 days by sulforhodamine B assay; details: HCT-15, 48 h; in short: as §1
M14 = experiment: Cytotoxicity against human M14 cells after 2 days by sulforhodamine B assay; details: M14, 48 h; in short: as §1
HCT-116 = experiment: Cytotoxicity against human HCT116 cells after 2 days by sulforhodamine B assay; details: HCT-116, 48 h; in short: as §1
HOP-62 = experiment: Cytotoxicity against human HOP62 cells after 2 days by sulforhodamine B assay; details: HOP-62, 48 h; in short: as §1
MCF7 = experiment: Cytotoxicity against human MCF7 cells after 2 days by sulforhodamine B assay; details: MCF7, 48 h; in short: as §1
SR = experiment: Cytotoxicity against human SR cells after 2 days by sulforhodamine B assay; details: 48 h
In short: (§2)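 NCI DTP NCI60 multi-dose screen (59 human tumour lines available). Cells exposed to compound over a 5-log mol/L concentration range for 2 days, then fixed and stained with sulphorhodamine B, with optical density read. Growth inhibition calculated relative to time-zero cells and untreated cells, giving GI50 (half-maximal growth inhibition concentration). Average of two replicates.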

MDA-MB-435 = experiment: Cytotoxicity against human MDA-MB-435 cells after 2 days by sulforhodamine B assay; details: MDA-MB-435, 48 h; in short: as §1
SF-295 = experiment: Cytotoxicity against human SF295 cells after 2 days by sulforhodamine B assay; details: SF-295, 48 h; in short: as §1
UACC-257 = experiment: Cytotoxicity against human UACC257 cells after 2 days by sulforhodamine B assay; details: UACC-257, 48 h; in short: as §2
SK-OV-3 = experiment: Cytotoxicity against human SKOV3 cells after 2 days by sulforhodamine B assay; details: SK-OV-3, 48 h; in short: as §1
HL-60(TB) = experiment: Cytotoxicity against human HL-60(TB) cells after 2 days by sulforhodamine B assay; details: HL-60, 48 h
In short: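 NCI60 multi-dose screen: cells exposed to compound over a 5-log mol/L concentration range for 2 days, then fixed and stained with sulphorhodamine B and optical density read. Growth inhibition calculated relative to time-zero control and untreated cells; GI50 reported as average of two replicates.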

CCRF-CEM = experiment: Cytotoxicity against human CCRF-CEM cells after 2 days by sulforhodamine B assay; details: 48 h; in short: as §1
NCI-H23 = experiment: Cytotoxicity against human NCI-H23 cells after 2 days by sulforhodamine B assay; details: NCI-H23, 48 h; in short: as §1
UO-31 = experiment: Cytotoxicity against human UO31 cells after 2 days by sulforhodamine B assay; details: UO-31, 48 h; in short: as §2
SK-MEL-28 = experiment: Cytotoxicity against human SK-MEL-28 cells after 2 days by sulforhodamine B assay; details: SK-MEL-28, 48 h; in short: as §1
OVCAR-3 = experiment: Cytotoxicity against human OVCAR3 cells after 2 days by sulforhodamine B assay; details: OVCAR-3, 48 h; in short: as §1
NCI-H226 = experiment: Cytotoxicity against human NCI-H226 cells after 2 days by sulforhodamine B assay; details: NCI-H226, 48 h; in short: as §1
KM12 = experiment: Cytotoxicity against human KM12 cells after 2 days by sulforhodamine B assay; details: KM12, 48 h; in short: as §1
NCI-H322M = experiment: Cytotoxicity against human NCI-H322M cells after 2 days by sulforhodamine B assay; details: 48 h; in short: as §1
OVCAR-4 = experiment: Cytotoxicity against human OVCAR4 cells after 2 days by sulforhodamine B assay; details: OVCAR-4, 48 h; in short: as §1
SK-MEL-2 = experiment: Cytotoxicity against human SK-MEL-2 cells after 2 days by sulforhodamine B assay; details: SK-MEL-2, 48 h; in short: as §1
OVCAR-5 = experiment: Cytotoxicity against human OVCAR5 cells after 2 days by sulforhodamine B assay; details: OVCAR-5, 48 h; in short: as §1
LOX IMVI = experiment: Cytotoxicity against human LOXIMVI cells after 2 days by sulforhodamine B assay; details: 48 h; in short: as §1
UACC-62 = experiment: Cytotoxicity against human UACC62 cells after 2 days by sulforhodamine B assay; details: UACC-62, 48 h; in short: as §2
K562 = experiment: Cytotoxicity against human K562 cells after 2 days by sulforhodamine B assay; details: K562, 48 h; in short: as §1
SK-MEL-5 = experiment: Cytotoxicity against human SK-MEL-5 cells after 2 days by sulforhodamine B assay; details: SK-MEL-5, 48 h; in short: as §1
NCI-H460 = experiment: Cytotoxicity against human NCI-H460 cells after 2 days by sulforhodamine B assay; details: NCI-H460, 48 h; in short: as §1
[1] = read-out: LC50 (the source's name)

For CCC(=C(c1ccc(OCCN(C)C)cc1)c1ccc(OC(=O)CCCCC(=O)C2=C(C)/C(=C/c3[nH]c(-c4ccc[nH]4)cc3OC)N=C2C)cc1)c1ccccc1, the GI50 (SN12C) was 5.37 µM, the TGI (SN12C) was 21.4 µM and the CC50 (SN12C; [1]) was 56.2 µM. It also gave a GI50 (BT-549) of 3.55 µM, an LC50 (concentration killing 50% of cells present at time zero) (BT-549) of 41.7 µM and a TGI (BT-549) of 17 µM. The GI50 (OVCAR-8) was 6.61 µM, the LC50 (OVCAR-8) was 47.9 µM and the TGI (OVCAR-8) was 19.9 µM. The GI50 (HCT-15) was 4.47 µM, the LC50 (HCT-15) was greater than 100 µM and the TGI (HCT-15) was 28.8 µM. The GI50 (M14) was 1.82 µM, the TGI (M14) was 3.98 µM and the CC50 (M14; [1]) was 8.71 µM. For the same compound, the GI50 (HCT-116) was 3.55 µM, the LC50 (concentration killing 50% of cells vs time zero) (HCT-116) was 37.1 µM and the TGI (HCT-116) was 13.8 µM. It also gave a GI50 (HOP-62) of 12.3 µM, a TGI (HOP-62) of 24.5 µM and a CC50 (HOP-62; [1]) of 50.1 µM. The GI50 (MCF7) was 0.05 µM, the LC50 (concentration giving 50% net cell kill) (MCF7) was 4.68 µM and the TGI (MCF7) was 1.2 µM. The GI50 (SR) was 3.02 µM, the LC50 (concentration giving 50% net cell kill) (SR) was greater than 100 µM and the TGI (SR) was 20.9 µM. The GI50 (MDA-MB-435) was 6.92 µM, the TGI (MDA-MB-435) was 45.7 µM and the CC50 (MDA-MB-435; [1]) was greater than 100 µM. It also gave a GI50 (SF-295) of 7.24 µM, an LC50 (SF-295) of 45.7 µM and a TGI (SF-295) of 20.4 µM. It also gave a GI50 (UACC-257) of 12 µM, a TGI (UACC-257) of 28.8 µM and a CC50 (UACC-257; [1]) of 69.2 µM. The GI50 (SK-OV-3) was 14.1 µM, the LC50 (concentration killing 50% of starting cells) (SK-OV-3) was 52.5 µM and the TGI (SK-OV-3) was 26.9 µM. For the same compound, the GI50 (HL-60(TB)) was 18.2 µM, the TGI (HL-60(TB)) was 41.7 µM and the CC50 (HL-60(TB); [1]) was 97.7 µM. For the same compound, the GI50 (CCRF-CEM) was 0.32 µM, the TGI (CCRF-CEM) was greater than 100 µM and the CC50 (CCRF-CEM; [1]) was greater than 100 µM. For the same compound, the GI50 (NCI-H23) was 12.6 µM, the LC50 (concentration killing 50% of cells) (NCI-H23) was 69.2 µM and the TGI (NCI-H23) was 29.5 µM. It also gave a GI50 (UO-31) of 2.82 µM, an LC50 (UO-31) of 87.1 µM and a TGI (UO-31) of 21.4 µM. For the same compound, the GI50 (SK-MEL-28) was 11.5 µM, the LC50 (SK-MEL-28) was 49 µM and the TGI (SK-MEL-28) was 24 µM. It also gave a GI50 (OVCAR-3) of 11.7 µM, an LC50 (OVCAR-3) of 63.1 µM and a TGI (OVCAR-3) of 26.9 µM. It also gave a GI50 (NCI-H226) of 14.1 µM, an LC50 (NCI-H226) of 83.2 µM and a TGI (NCI-H226) of 34.7 µM. The GI50 (KM12) was 3.72 µM, the LC50 (KM12) was 46.8 µM and the TGI (KM12) was 14.4 µM. The GI50 (NCI-H322M) was 13.5 µM, the LC50 (concentration killing 50% of cells) (NCI-H322M) was 69.2 µM and the TGI (NCI-H322M) was 30.9 µM. For the same compound, the GI50 (OVCAR-4) was 4.37 µM, the LC50 (concentration killing 50% of cells) (OVCAR-4) was 70.8 µM and the TGI (OVCAR-4) was 22.4 µM. The GI50 (SK-MEL-2) was 16.6 µM, the LC50 (SK-MEL-2) was 67.6 µM and the TGI (SK-MEL-2) was 33.1 µM. For the same compound, the GI50 (OVCAR-5) was 10.5 µM, the LC50 (OVCAR-5) was 47.9 µM and the TGI (OVCAR-5) was 22.4 µM. The GI50 (LOX IMVI) was 2.04 µM, the LC50 (LOX IMVI) was 43.6 µM and the TGI (LOX IMVI) was 5.13 µM. It also gave a GI50 (UACC-62) of 4.9 µM, a TGI (UACC-62) of 17.8 µM and a CC50 (UACC-62; [1]) of 45.7 µM. For the same compound, the GI50 (K562) was 3.16 µM, the LC50 (concentration killing 50% of cells) (K562) was 72.4 µM and the TGI (K562) was 12.6 µM. For the same compound, the GI50 (SK-MEL-5) was 1.62 µM, the LC50 (concentration killing 50% of cells) (SK-MEL-5) was 6.03 µM and the TGI (SK-MEL-5) was 3.09 µM. For the same compound, the GI50 (NCI-H460) was 3.98 µM, the LC50 (NCI-H460) was 53.7 µM and the TGI (NCI-H460) was 15.5 µM.
